{"source": "paper PMC7193547", "about": "(Environmental Science & Technology, 2018)", "key": {"[1]": {"tested_on": "active glyphosate transporter", "conditions": "cited from earlier work"}, "[2]": {"format": "physicochemical", "conditions": "not told"}, "single bacterial cell": {"tested_on": "single bacterial cell", "in_short": "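Calculated rather than measured: the liposome-derived Papp was scaled to a single cell using an estimated cell surface area of ≈3 μm² and membrane thickness δ (one 4 nm membrane for Gram-positive, two 4 nm membranes for Gram-negative), giving a concentration-gradient-dependent influx.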"}, "Ochrobactrum sp. FrEM": {"tested_on": "Ochrobactrum sp. FrEM", "experiment": "Biodegradation of glyphosate by Ochrobactrum sp. FrEM", "format": "cell-based", "conditions": "after 4.5 days, OD600 ≈ 0.8, 30 °C, pH 7"}}, "note": "Like-named read-outs stand apart in the source and are kept apart here.", "data": [{"compound": "O=C(O)CNCP(=O)(O)O", "note": "[glyphosate, N-(phopshomethyl)glycine]", "values": [{"measurement": "uptake rate of active glyphosate transporter (dnout/dt)cell-transport", "setting": "[1]", "result": "−1.8 × 10^–21 mol·s^–1·cell^–1"}, {"measurement": "Km", "setting": "[1]; read-out: affinity constant KM for glyphosate uptake", "result": 125, "unit": "µM"}, {"measurement": "Papp at 20 mM", "setting": "[2]; pH 4.1", "result": 420, "unit": "×10⁻⁶ cm/s"}, {"measurement": "Papp at 20 mM", "setting": "[2]; pH 7", "result": 37, "unit": "×10⁻⁶ cm/s"}, {"measurement": "calculated maximum membrane permeation rate (dnout/dt)cell-perm-max", "setting": "single bacterial cell; glyphosate concentration of 1 μM", "result": "−6.5 × 10^–22 mol·s^–1·cell^–1"}, {"measurement": "calculated maximum membrane permeation rate (dnout/dt)cell-perm-max", "setting": "single bacterial cell; pH 7, 0.12 mM glyphosate, compared with Ochrobactrum sp. FrEM", "result": "−7.5 × 10^–20 mol·s^–1·cell^–1"}, {"measurement": "calculated maximum membrane permeation rate (dnout/dt)cell-perm-max", "setting": "single bacterial cell; pH 7, 3 mM glyphosate, [Sin] = 0, compared with Achromobacter sp. MPS 12A", "result": "−1.9 × 10^–18 mol·s^–1·cell^–1"}, {"measurement": "maximum permeation rate higher than degradation rate", "setting": "single bacterial cell; pH 7, 3 mM, versus degradation rate of Achromobacter sp. MPS 12A", "result": "2 orders of magnitude"}, {"measurement": "maximum glyphosate degradation rate (dn/dt)deg-cell", "setting": "Ochrobactrum sp. FrEM", "result": "−1.7 × 10^–21 mol·s^–1·cell^–1"}]}]}
